Assay results published in ChEMBL document CHEMBL1909502, “Design and synthesis of 2-(1, 3-dioxoisoindolin-2-yl)-N-(4-oxo-2-substitutedthiazolidin-3-yl) acetamide derivatives as potential anticonvulsant agents” (Eur J Med Chem, 2011).
Activity calls are given as the source filed them. The calls are words filed in the database; no cut-off is given here.

Assays:
Mus musculus [1] = test: Neurotoxicity in Swiss albino CF1 mouse assessed as minimal motor deficit at 30 to 300 mg/kg, ip after 0.5 hrs by rotarod test; format: toxicity, organism-based; parameters: dose 30-300 mg/kg, route intraperitoneal; details: in vivo
Procedure, shortened: (§1)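 Mice (male Swiss albino CF-1, groups of 5) were trained on an accelerating rotarod at 10 rpm with a 3.2 cm rod and had to stay on for two consecutive 90 s trials. Trained animals then received 30, 100 or 300 mg/kg i.p. Deficit was inability to stay on the rod for at least 1 min in each of three trials, checked at 0.5 h and 4 h. The value is the minimal dose giving deficit in 50% or more of the animals.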

Mus musculus [2] = test: Anticonvulsant activity in Swiss albino CF1 mouse assessed as protection against subcutaneous pentylenetetrazole-induced seizures at 30 to 300 mg/kg, ip after 4 hrs postdose; format: functional, organism-based
Procedure, shortened: (§2)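 Male Swiss albino CF-1 mice, 20–30 g. Compounds were suspended in 0.5% methyl cellulose and given i.p. at 0.01 mL/g, at 30, 100 and 300 mg/kg. MES and sc PTZ seizure tests followed reported procedures at 0.5 h and 4 h post-dose. The value is the minimal dose protecting 50% or more of the animals.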

Mus musculus [3] = test: Anticonvulsant activity in Swiss albino CF1 mouse assessed as protection against subcutaneous pentylenetetrazole-induced seizures at 30 to 300 mg/kg, ip after 0.5 hrs postdose; format: functional, organism-based; procedure, shortened: as §2
[4] = Octanol-phosphate buffer partition coefficient, log P of the compound at 5 mg after 24 hrs by UV spectroscopic analysis; format: physicochemical
Procedure, shortened: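 Octanol/phosphate buffer partition at room temperature. 5 mg of drug was added to 10 mL octanol plus 10 mL buffer and shaken mechanically for 24 h. The mixture was left to equilibrate for 6 h, and the phases were separated and membrane-filtered. Drug in the aqueous phase was quantified by UV spectroscopy.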

Mus musculus [5] = test: Anticonvulsant activity in Swiss albino CF1 mouse assessed as protection against maximal electroshock-induced seizures at 30 to 300 mg/kg, ip after 0.5 hrs postdose; format: functional, organism-based; procedure, shortened: as §2
Mus musculus [6] = test: Neurotoxicity in Swiss albino CF1 mouse assessed as decrease in locomotor activity at 30 mg/kg, ip after 4 hrs postdose; format: toxicity, organism-based; parameters: dose 30 mg/kg, route intraperitoneal; scale not given: the % may be the effect or the level left; details: in vivo
Procedure, shortened: (§3)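 Compounds in 30% PEG 200 were given i.p. at 30 mg/kg to male Swiss albino CF-1 mice. Locomotor activity was scored digitally in an actophotometer for 10 min, 24 h before dosing and again 0.5 h and 4 h after. The value is the % decrease against the pre-treatment score, as mean ± SEM, with Student's t test at p < 0.05.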

Mus musculus [7] = test: Neurotoxicity in Swiss albino CF1 mouse assessed as decrease in locomotor activity at 30 mg/kg, ip after 0.5 hrs postdose; format: toxicity, organism-based; parameters: dose 30 mg/kg, route intraperitoneal; scale not given: the % may be the effect or the level left; details: in vivo; procedure, shortened: as §3
Mus musculus [8] = test: Neurotoxicity in ip dosed Swiss albino CF1 mouse assessed as minimum dose required to produce minimal motor deficit after 4 hrs by rotarod test; format: toxicity, organism-based; details: in vivo; procedure, shortened: as §1
Mus musculus [9] = test: Anticonvulsant activity in ip dosed Swiss albino CF1 mouse assessed as protection against maximal electroshock-induced seizures after 4 hrs; format: functional; details: read-out: MED; procedure, shortened: as §2
Mus musculus [10] = test: Anticonvulsant activity in ip dosed Swiss albino CF1 mouse assessed as protection against subcutaneous pentylenetetrazole-induced seizures after 4 hrs; format: functional; details: Swiss albino CF1, 4 h, read-out: MED; procedure, shortened: as §2
Mus musculus [11] = test: Anticonvulsant activity in ip dosed Swiss albino CF1 mouse assessed as protection against subcutaneous pentylenetetrazole-induced seizures after 0.5 hrs; format: functional; details: Swiss albino CF1, 0.5 h, read-out: MED; procedure, shortened: as §2
Mus musculus [12] = test: Anticonvulsant activity in ip dosed Swiss albino CF1 mouse assessed as protection against maximal electroshock-induced seizures after 0.5 hrs; format: functional; details: read-out: MED; procedure, shortened: as §2
Mus musculus [13] = test: Neurotoxicity in Swiss albino CF1 mouse assessed as minimal motor deficit at 30 to 300 mg/kg, ip after 4 hrs by rotarod test; format: toxicity, organism-based; parameters: dose 30-300 mg/kg, route intraperitoneal; details: in vivo; procedure, shortened: as §1
Mus musculus [14] = test: Neurotoxicity in ip dosed Swiss albino CF1 mouse assessed as minimum dose required to produce minimal motor deficit after 0.5 hrs by rotarod test; format: toxicity, organism-based; details: in vivo; procedure, shortened: as §1

| Structure (SMILES) | Activity (Mus musculus [1]) | Activity (Mus musculus [2]) | Activity (Mus musculus [3]) | logP at 24 h [4] | Activity (Mus musculus [5]) | Activity (Mus musculus [6]) | Activity (Mus musculus [7]) | MTC (Mus musculus [8]) | minimal effective dose (Mus musculus [9]) | minimal effective dose (Mus musculus [10]) | minimal effective dose (Mus musculus [11]) | minimal effective dose (Mus musculus [12]) | Activity (Mus musculus [13]) | MTC (Mus musculus [14]) |
| --- | --- | --- | --- | --- | --- | --- | --- | --- | --- | --- | --- | --- | --- | --- |
| O=C(CN1C(=O)c2ccccc2C1=O)NN1C(=O)CSC1c1cccs1 (stereo not given) | Non-toxic | inactive | inactive | 2.15 | inactive | 71.73% | 63.04% | 100 mg/kg | 100 mg/kg | – | – | – | – | – |
| COc1cc(C2SCC(=O)N2NC(=O)CN2C(=O)c3ccccc3C2=O)ccc1O (stereo not given) | Non-toxic | – | – | 1.31 | – | 7.31% | 38.13% | – | 100 mg/kg | 300 mg/kg | 300 mg/kg | 30 mg/kg | Non-toxic | – |
| COc1ccc(C2SCC(=O)N2NC(=O)CN2C(=O)c3ccccc3C2=O)cc1OC (stereo not given) | Non-toxic | – | – | 2.78 | – | 27.95% | 20.25% | – | 300 mg/kg | 300 mg/kg | 100 mg/kg | 300 mg/kg | Non-toxic | – |
| O=C1NC(=O)C(c2ccccc2)(c2ccccc2)N1 [PHENYTOIN] | – | – | – | – | – | 18.57% | 33.9% | 100 mg/kg | 30 mg/kg | – | – | 30 mg/kg | – | 100 mg/kg |
| O=C(CN1C(=O)c2ccccc2C1=O)NN1C(=O)CSC1c1c(F)cccc1Cl (stereo not given) | Non-toxic | – | – | 3.79 | – | 30.18% | 12.01% | – | 100 mg/kg | 300 mg/kg | 300 mg/kg | 100 mg/kg | Non-toxic | – |
| O=C(CN1C(=O)c2ccccc2C1=O)NN1C(=O)CSC1c1ccc(Cl)cc1Cl (stereo not given) | – | – | – | 2.54 | inactive | 25.55% | 63.73% | – | 30 mg/kg | 100 mg/kg | 100 mg/kg | – | Non-toxic | 300 mg/kg |
| O=C(CN1C(=O)c2ccccc2C1=O)NN1C(=O)CSC1c1c[nH]c2ccccc12 (stereo not given) | Non-toxic | inactive | – | 1.59 | – | 25.84% | 9.95% | – | 300 mg/kg | – | 300 mg/kg | 300 mg/kg | Non-toxic | – |
| O=C(CN1C(=O)c2ccccc2C1=O)NN1C(=O)CSC1c1cccnc1 (stereo not given) | Non-toxic | inactive | inactive | 1.25 | – | 24.01% | 18.03% | – | 300 mg/kg | – | – | 100 mg/kg | Non-toxic | – |
| Cc1ccc(C2SCC(=O)N2NC(=O)CN2C(=O)c3ccccc3C2=O)cc1 (stereo not given) | Non-toxic | – | – | 2.97 | – | 68.16% | 25.94% | – | 30 mg/kg | 300 mg/kg | 100 mg/kg | 30 mg/kg | Non-toxic | – |
| CN(C)c1ccc(C2SCC(=O)N2NC(=O)CN2C(=O)c3ccccc3C2=O)cc1 (stereo not given) | Non-toxic | – | – | 2.84 | – | 44.08% | 9.78% | – | 300 mg/kg | 300 mg/kg | 300 mg/kg | 300 mg/kg | Non-toxic | – |
| O=C(CN1C(=O)c2ccccc2C1=O)NN1C(=O)CSC1/C=C/c1ccccc1 (stereo not given) | Non-toxic | inactive | – | 3.65 | – | 66.5% | 5.66% | – | 300 mg/kg | – | 300 mg/kg | 300 mg/kg | Non-toxic | – |
| O=C(CN1C(=O)c2ccccc2C1=O)NN1C(=O)CSC1c1ccc(O)cc1 (stereo not given) | – | inactive | inactive | 2.4 | – | 43.34% | 68.37% | 300 mg/kg | 100 mg/kg | – | – | 30 mg/kg | – | 300 mg/kg |
| CCCC(CCC)C(=O)[O-].[Na+] [VALPROATE SODIUM] | Non-toxic | inactive | – | – | – | – | – | – | – | – | 300 mg/kg | – | Non-toxic | – |
| O=C(CN1C(=O)c2ccccc2C1=O)NN1C(=O)CSC1c1ccccc1O (stereo not given) | – | inactive | inactive | 1.46 | – | 36.91% | 32.63% | 100 mg/kg | 100 mg/kg | – | – | 100 mg/kg | – | 100 mg/kg |
| O=C(CN1C(=O)c2ccccc2C1=O)NN1C(=O)CSC1c1ccccc1 (stereo not given) | – | – | – | 2.23 | – | 64.26% | 50% | 30 mg/kg | 100 mg/kg | 300 mg/kg | 100 mg/kg | 100 mg/kg | – | 30 mg/kg |
| O=C(CN1C(=O)c2ccccc2C1=O)NN1C(=O)CSC1c1ccc(Cl)cc1 (stereo not given) | – | inactive | – | 3.21 | – | 16.13% | 50.83% | – | 300 mg/kg | – | 300 mg/kg | 300 mg/kg | Non-toxic | 300 mg/kg |
| COc1ccc(C2SCC(=O)N2NC(=O)CN2C(=O)c3ccccc3C2=O)cc1 (stereo not given) | – | inactive | inactive | 1.97 | – | 14.93% | 3.25% | 300 mg/kg | 100 mg/kg | – | – | 100 mg/kg | – | 300 mg/kg |
